Results as given in ChEMBL document CHEMBL3046353, “Synthesis and fungicidal activity of some 5-membered heterocyclic derivatives containing benzimidazoles” (1993).
Calls of active or inactive are those of the source. No cut-off for these calls is given here.

Tests used:
Echinochloa crus-galli [1] = test: Pre-emergence herbicidal activity against Echinochloa crus-galli (barnyard grass); type: functional, organism-based
Musca domestica = test: Insecticidal activity against Musca domestica (house fly); type: functional, organism-based
Rhizoctonia solani = test: Fungicidal activity against Rhizoctonia solani at 500 ppm after 7 days by poisoned food technique; type: functional; conditions: 168 h, read-out: GI
Procedure, shortened: (§1)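 Cultures kept on potato dextrose agar. Each compound, dissolved in acetone, was added to potato dextrose agar at a final 500 ppm (w/v) (poisoned food technique). A disc cut from the periphery of a seven-day-old culture was inoculated onto each set. Control sets held potato dextrose agar only. The read-out is percentage inhibition of fungal growth relative to control.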

Sagittaria latifolia [2] = test: Pre-emergence herbicidal activity against Sagittaria latifolia (broadleaf arrowhead); type: functional, organism-based
Helminthosporium = test: Fungicidal activity against Helminthosporium oryzae at 500 ppm after 7 days by poisoned food technique; type: functional; conditions: 168 h, read-out: GI; procedure, shortened: as §1
Abutilon theophrasti [3] = test: Pre-emergence herbicidal activity against Abutilon theophrasti (velvetleaf); type: functional, organism-based
Oryza sativa [4] = test: Pre-emergence herbicidal activity against Oryza sativa (rice); type: functional, organism-based
Sagittaria latifolia [5] = test: Herbicidal activity against Sagittaria latifolia (broadleaf arrowhead) under paddy conditions; type: functional, organism-based
Echinochloa crus-galli [6] = test: Herbicidal activity against Echinochloa crus-galli (barnyard grass) under paddy conditions; type: functional, organism-based
Convolvulaceae [7] = test: Pre-emergence herbicidal activity against Convolvulaceae (morning glory family); type: functional, organism-based
Spodoptera litura = test: Insecticidal activity against Spodoptera litura; type: functional, organism-based
Sagittaria latifolia [8] = test: Post-emergence herbicidal activity against Sagittaria latifolia (broadleaf arrowhead); type: functional, organism-based
Schoenoplectus acutus [9] = test: Pre-emergence herbicidal activity against Schoenoplectus acutus (hardstem bulrush); type: functional, organism-based
Abutilon theophrasti [10] = test: Post-emergence herbicidal activity against Abutilon theophrasti (velvetleaf); type: functional, organism-based
Oryza sativa [11] = test: Post-emergence herbicidal activity against Oryza sativa (rice); type: functional, organism-based
Culex pipiens pallens = test: Insecticidal activity against Culex pipiens pallens (mosquito) at 3 to 5 ppm; type: functional, organism-based
Avena sativa [12] = test: Post-emergence herbicidal activity against Avena sativa; type: functional, organism-based
Tetranychus cinnabarinus = test: Insecticidal activity against Tetranychus cinnabarinus (carmine spider mite); type: functional, organism-based
Echinochloa crus-galli [13] = test: Post-emergence herbicidal activity against Echinochloa crus-galli (barnyard grass); type: functional, organism-based
Schoenoplectus acutus [14] = test: Herbicidal activity against Schoenoplectus acutus (hardstem bulrush) under paddy conditions; type: functional, organism-based
Oryza sativa [15] = test: Herbicidal activity against Oryza sativa (rice) under paddy conditions; type: functional, organism-based
Schoenoplectus acutus [16] = test: Post-emergence herbicidal activity against Schoenoplectus acutus (hardstem bulrush); type: functional, organism-based
Convolvulaceae [17] = test: Herbicidal activity against Convolvulaceae (morning glory family) under paddy conditions; type: functional, organism-based
Avena sativa [18] = test: Herbicidal activity against Avena sativa under paddy conditions; type: functional, organism-based
Convolvulaceae [19] = test: Post-emergence herbicidal activity against Convolvulaceae (morning glory family); type: functional, organism-based
Avena sativa [20] = test: Pre-emergence herbicidal activity against Avena sativa; type: functional, organism-based

## c1ccc(-c2nnc(SCc3nc4ccccc4[nH]3)o2)cc1
Echinochloa crus-galli [1]
  Activity: inactive
Musca domestica
  Activity: inactive
Rhizoctonia solani
  inhibition of growth at 500 ppm: 65.2%
Sagittaria latifolia [2]
  Activity: inactive
Helminthosporium
  inhibition of growth at 500 ppm: 73.5%
Abutilon theophrasti [3]
  Activity: inactive
Oryza sativa [4]
  Activity: inactive
Sagittaria latifolia [5]
  Activity: inactive
Echinochloa crus-galli [6]
  Activity: inactive
Convolvulaceae [7]
  Activity: inactive
Spodoptera litura
  Activity: inactive
Sagittaria latifolia [8]
  Activity: inactive
Schoenoplectus acutus [9]
  Activity: inactive
Abutilon theophrasti [10]
  Activity: inactive
Oryza sativa [11]
  Activity: inactive
Culex pipiens pallens
  Activity: Active
Avena sativa [12]
  Activity: inactive
Tetranychus cinnabarinus
  Activity: inactive
Echinochloa crus-galli [13]
  Activity: inactive
Schoenoplectus acutus [14]
  Activity: inactive
Oryza sativa [15]
  Activity: inactive
Schoenoplectus acutus [16]
  Activity: inactive
Convolvulaceae [17]
  Activity: inactive
Avena sativa [18]
  Activity: inactive
Convolvulaceae [19]
  Activity: inactive
Avena sativa [20]
  Activity: inactive

## Nn1c(SCc2nc3ccccc3[nH]2)nnc1-c1cccc(Cl)c1
Echinochloa crus-galli [1]
  Activity: inactive
Musca domestica
  Activity: inactive
Rhizoctonia solani
  inhibition of growth at 500 ppm: 61.2%
Sagittaria latifolia [2]
  Activity: inactive
Helminthosporium
  inhibition of growth at 500 ppm: 89.3%
Abutilon theophrasti [3]
  Activity: inactive
Oryza sativa [4]
  Activity: inactive
Sagittaria latifolia [5]
  Activity: inactive
Echinochloa crus-galli [6]
  Activity: inactive
Convolvulaceae [7]
  Activity: inactive
Spodoptera litura
  Activity: inactive
Sagittaria latifolia [8]
  Activity: inactive
Schoenoplectus acutus [9]
  Activity: inactive
Abutilon theophrasti [10]
  Activity: inactive
Oryza sativa [11]
  Activity: inactive
Culex pipiens pallens
  Activity: Active
Avena sativa [12]
  Activity: inactive
Tetranychus cinnabarinus
  Activity: inactive
Echinochloa crus-galli [13]
  Activity: inactive
Schoenoplectus acutus [14]
  Activity: inactive
Oryza sativa [15]
  Activity: inactive
Schoenoplectus acutus [16]
  Activity: inactive
Convolvulaceae [17]
  Activity: inactive
Avena sativa [18]
  Activity: inactive
Convolvulaceae [19]
  Activity: inactive
Avena sativa [20]
  Activity: inactive

## Cc1ccc2[nH]c(CSc3nnc(-c4cccc(Cl)c4)n3N)nc2c1
Echinochloa crus-galli [1]
  Activity: inactive
Musca domestica
  Activity: inactive
Rhizoctonia solani
  inhibition of growth at 500 ppm: 71.2%
Sagittaria latifolia [2]
  Activity: inactive
Helminthosporium
  inhibition of growth at 500 ppm: 82.5%
Abutilon theophrasti [3]
  Activity: inactive
Oryza sativa [4]
  Activity: inactive
Sagittaria latifolia [5]
  Activity: inactive
Echinochloa crus-galli [6]
  Activity: inactive
Convolvulaceae [7]
  Activity: inactive
Spodoptera litura
  Activity: inactive
Sagittaria latifolia [8]
  Activity: inactive
Schoenoplectus acutus [9]
  Activity: inactive
Abutilon theophrasti [10]
  Activity: inactive
Oryza sativa [11]
  Activity: inactive
Culex pipiens pallens
  Activity: Active
Avena sativa [12]
  Activity: inactive
Tetranychus cinnabarinus
  Activity: inactive
Echinochloa crus-galli [13]
  Activity: inactive
Schoenoplectus acutus [14]
  Activity: inactive
Oryza sativa [15]
  Activity: inactive
Schoenoplectus acutus [16]
  Activity: inactive
Convolvulaceae [17]
  Activity: inactive
Avena sativa [18]
  Activity: inactive
Convolvulaceae [19]
  Activity: inactive
Avena sativa [20]
  Activity: inactive

## Clc1ccccc1-c1nnc(SCc2nc3ccccc3[nH]2)o1
Echinochloa crus-galli [1]
  Activity: inactive
Musca domestica
  Activity: inactive
Rhizoctonia solani
  inhibition of growth at 500 ppm: 56.2%
Sagittaria latifolia [2]
  Activity: inactive
Helminthosporium
  inhibition of growth at 500 ppm: 75%
Abutilon theophrasti [3]
  Activity: inactive
Oryza sativa [4]
  Activity: inactive
Sagittaria latifolia [5]
  Activity: inactive
Echinochloa crus-galli [6]
  Activity: inactive
Convolvulaceae [7]
  Activity: inactive
Spodoptera litura
  Activity: inactive
Sagittaria latifolia [8]
  Activity: inactive
Schoenoplectus acutus [9]
  Activity: inactive
Abutilon theophrasti [10]
  Activity: inactive
Oryza sativa [11]
  Activity: inactive
Culex pipiens pallens
  Activity: Active
Avena sativa [12]
  Activity: inactive
Tetranychus cinnabarinus
  Activity: inactive
Echinochloa crus-galli [13]
  Activity: inactive
Schoenoplectus acutus [14]
  Activity: inactive
Oryza sativa [15]
  Activity: inactive
Schoenoplectus acutus [16]
  Activity: inactive
Convolvulaceae [17]
  Activity: inactive
Avena sativa [18]
  Activity: inactive
Convolvulaceae [19]
  Activity: inactive
Avena sativa [20]
  Activity: inactive
